Source: ChEMBL document CHEMBL4251671, “Microporenic Acids A-G, Biofilm Inhibitors, and Antimicrobial Agents from the Basidiomycete Microporus Species” (J Nat Prod, 2018)
In brackets after ≈: the same amount, converted by molar mass. Activity calls are given as the source filed them. The calls are words filed in the database; no cut-off is given here.

Assays:
Wickerhamomyces anomalus = assay: Antimicrobial activity against Pichia anomala DSM 6766 by serial dilution method; assay type: functional
Outline: (§1)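 MIC by serial dilution in microtiter plates, in triplicate. YMG medium for yeasts and filamentous fungi, EBS for bacteria. Starting concentration 300 μg/mL.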

Yamadazyma tenuis = assay: Antimicrobial activity against Candida tenuis MUCL 29982 by serial dilution method; assay type: functional; outline: as §1
Bacillus subtilis = assay: Antimicrobial activity against Bacillus subtilis DSM 10 by serial dilution method; assay type: functional; outline: as §1
Escherichia coli [1] = conditions: DSM 498
Micrococcus luteus = assay: Antimicrobial activity against Micrococcus luteus DSM 1790 by serial dilution method; assay type: functional; outline: as §1
KB 3-1 [2] = assay: Cytotoxicity against human KB 3.1 cells assessed as inhibition of cell growth at 37 ug/ml after 5 days by MTT assay; assay type: cell-based; conditions: kb 3-1, 120 h
Staphylococcus aureus [3] = assay: Antimicrobial activity against Staphylococcus aureus DSM 346 by serial dilution method; assay type: functional; outline: as §1
Mucor plumbeus = assay: Antimicrobial activity against Mucor plumbeus MUCL 49355 by serial dilution method; assay type: functional; outline: as §1
L929 [4] = assay: Cytotoxicity against mouse L929 cells assessed as inhibition of cell growth at 37 ug/ml after 5 days by MTT assay; assay type: cell-based; conditions: l929, 120 h
Staphylococcus aureus [5] = assay: Antibiofilm activity against Staphylococcus aureus DSM 1104 after 24 hrs by crystal violet staining based assay; assay type: functional, organism-based
Outline: (§2)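 S. aureus set to 0.5 McFarland turbidity and grown with serially diluted compounds in CASO broth with 4% glucose, 24 h, 37 °C. Biofilm stained with crystal violet 15 min, washed three times, dye extracted with dilute acetic acid, absorbance read at 550 nm. Two repeats of three parallel experiments; methanol as negative control.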

Staphylococcus aureus [6] = assay: Antibiofilm activity against Staphylococcus aureus DSM 1104 at 128 ug/ml after 24 hrs by crystal violet staining based assay relative to control; assay type: functional; conditions: DSM 1104, 24 h; outline: as §2
Staphylococcus aureus [7] = assay: Antimicrobial activity against Staphylococcus aureus DSM 1104 by serial dilution method; assay type: functional
Staphylococcus aureus [8] = assay: Antibiofilm activity against Staphylococcus aureus DSM 1104 at 64 ug/ml after 24 hrs by crystal violet staining based assay relative to control; assay type: functional; conditions: DSM 1104, 24 h; outline: as §2
Staphylococcus aureus [9] = assay: Antibiofilm activity against Staphylococcus aureus DSM 1104 at 256 ug/ml after 24 hrs by crystal violet staining based assay relative to control; assay type: functional; conditions: DSM 1104, 24 h; outline: as §2
L929 [10] = assay: Cytotoxicity against mouse L929 cells assessed as inhibition of cell growth after 5 days by MTT assay; assay type: cell-based; conditions: L929, 120 h
Outline: (§3)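 IC50 determined by the previously described in vitro cytotoxicity method against mouse fibroblast L929 and HeLa-derived KB-3.1 cells. Compounds were tested from a starting concentration of 37 μg/mL.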

Staphylococcus aureus [11] = assay: Antibiofilm activity against Staphylococcus aureus DSM 1104 preformed biofilm after 24 hrs by crystal violet staining based assay; assay type: functional, organism-based
Outline: (§4)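 S. aureus set to 0.5 McFarland turbidity; biofilm preformed 24 h in CASO broth with 4% glucose, then exposed to compounds a further 24 h at 37 °C. Remaining biofilm quantified by crystal violet staining. Triplicate, two repetitions.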

Candida albicans [12] = assay: Antibiofilm activity against Candida albicans DSM 11225 preformed biofilm after 24 hrs by MTT assay; assay type: functional, organism-based
Outline: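 C. albicans set to 0.5 McFarland turbidity; biofilm preformed 4 h at 37 °C in SB broth, then treated with serially diluted compounds for a further 24 h at 37 °C. Dispersal read by MTT reduction. Triplicate, two repetitions; methanol as negative control.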

Staphylococcus aureus [13] = assay: Antibiofilm activity against Staphylococcus aureus DSM 1104 at 150 ug/ml after 24 hrs by crystal violet staining based assay relative to control; assay type: functional; conditions: DSM 1104, 24 h; outline: as §2
Staphylococcus aureus [14] = assay: Antibiofilm activity against Staphylococcus aureus DSM 1104 at 75 ug/ml after 24 hrs by crystal violet staining based assay relative to control; assay type: functional; conditions: DSM 1104, 24 h; outline: as §2
Staphylococcus aureus [15] = assay: Antibiofilm activity against Staphylococcus aureus DSM 1104 at 37 ug/ml after 24 hrs by crystal violet staining based assay relative to control; assay type: functional; conditions: DSM 1104, 24 h; outline: as §2
Candida albicans [16] = assay: Antimicrobial activity against Candida albicans DSM 11225 by serial dilution method; assay type: functional
Escherichia coli [17] = assay: microbe, parasite or virus in culture; conditions: DSM 498
Staphylococcus aureus [18] = assay: Antibiofilm activity against Staphylococcus aureus DSM 1104 at 16 ug/ml after 24 hrs by crystal violet staining based assay relative to control; assay type: functional; conditions: DSM 1104, 24 h; outline: as §2
KB 3-1 [19] = assay: Cytotoxicity against human KB 3.1 cells assessed as inhibition of cell growth after 5 days by MTT assay; assay type: cell-based; conditions: KB 3-1, 120 h; outline: as §3
Staphylococcus aureus [20] = assay: Antibiofilm activity against Staphylococcus aureus DSM 1104 preformed biofilm at 128 ug/ml after 24 hrs by crystal violet staining based assay relative to control; assay type: functional; conditions: DSM 1104, 24 h; outline: as §4
Staphylococcus aureus [21] = assay: Antibiofilm activity against Staphylococcus aureus DSM 1104 preformed biofilm at 256 ug/ml after 24 hrs by crystal violet staining based assay relative to control; assay type: functional; conditions: DSM 1104, 24 h; outline: as §4
Staphylococcus aureus [22] = assay: Antibiofilm activity against Staphylococcus aureus DSM 1104 preformed biofilm at 64 ug/ml after 24 hrs by crystal violet staining based assay relative to control; assay type: functional; conditions: DSM 1104, 24 h; outline: as §4
Candida albicans [23] = assay: Antibiofilm activity against Candida albicans DSM 11225 preformed biofilm at 8 ug/ml after 24 hrs by MTT assay relative to control; assay type: functional; conditions: DSM 11225, 24 h
Candida albicans [24] = assay: Antibiofilm activity against Candida albicans DSM 11225 preformed biofilm at 16 ug/ml after 24 hrs by MTT assay relative to control; assay type: functional; conditions: DSM 11225, 24 h

Row | Molecule | MIC (Wickerhamomyces anomalus) | MIC (Yamadazyma tenuis) | MIC (Bacillus subtilis) | MIC (Escherichia coli [1]) | MIC (Micrococcus luteus) [µg/mL] | Activity (KB 3-1 [2]) | MIC (Staphylococcus aureus [3]) | MIC (Mucor plumbeus) | Activity (L929 [4]) | MIC (Staphylococcus aureus [7]) [µg/mL] | also measured
1 | C/C(=C\CC/C(C)=C/CC/C(C)=C/CC/C(C)=C/CO[C@@H](C(=O)O)[C@H](CC(=O)O)C(=O)O)CO | inactive | 37.5 µg/mL (≈ 78 µM) | 37.5 µg/mL (≈ 78 µM) | inactive | 18.8 (≈ 39 µM) | Non-Toxic | 75 µg/mL (≈ 156 µM) | 75 µg/mL (≈ 156 µM) | Non-Toxic |  | 
2 | CC(C)=CCC[C@@](C)(O)[C@@H](O)CC/C(C)=C/CC/C(C)=C/CO[C@@H](C(=O)O)[C@H](CC(=O)O)C(=O)O | inactive | inactive | inactive | inactive |  | Non-Toxic | inactive | inactive | Non-Toxic |  | 
3 | C/C(=C\CC/C(C)=C/CO[C@@H](C(=O)O)[C@H](CC(=O)O)C(=O)O)CC/C=C(\C)CC[C@H](O)C(C)(C)O | inactive | inactive | inactive | inactive | 300 (≈ 602 µM) | Non-Toxic | inactive | 300 µg/mL (≈ 602 µM) | Non-Toxic |  | 
4 | CC(C)=CCC/C(C)=C/CC/C(C)=C/CO[C@@H](C(=O)O)[C@H](CC(=O)O)C(=O)O | inactive | 37.5 µg/mL (≈ 94.6 µM) | 18.8 µg/mL (≈ 47.4 µM) | inactive | 9.4 (≈ 23.7 µM) | Non-Toxic | 150 µg/mL (≈ 378 µM) | 75 µg/mL (≈ 189 µM) | Non-Toxic |  | 
5 | C/C(=C\CC/C(C)=C/CO[C@@H](C(=O)O)[C@H](CC(=O)O)C(=O)O)CC/C=C(\C)CC/C=C(\C)C(=O)O | inactive | inactive | inactive | inactive | 75 (≈ 152 µM) | Non-Toxic | inactive | inactive | Non-Toxic |  | 
6 | COC(=O)C[C@H](C(=O)O)[C@@H](OC/C=C(\C)CC/C=C(\C)CC/C=C(\C)CCC=C(C)C)C(=O)O | inactive | inactive | 300 µg/mL (≈ 627 µM) | inactive | 37.5 (≈ 78.3 µM) | Non-Toxic | 300 µg/mL (≈ 627 µM) | 150 µg/mL (≈ 313 µM) | Non-Toxic | > 256 | Activity (Staphylococcus aureus [5]): Dose-dependent effect; inhibition at 128 µg/mL (Staphylococcus aureus [6]): 38%; inhibition at 64 µg/mL (Staphylococcus aureus [8]): 11%; inhibition at 256 µg/mL (Staphylococcus aureus [9]): 86%
7 | C/C(=C\c1csc(C)n1)[C@@H]1C[C@@H]2O[C@]2(C)CCC[C@H](C)[C@H](O)[C@@H](C)C(=O)C(C)(C)[C@@H](O)CC(=O)O1 [PATUPILONE] |  |  |  |  |  |  |  |  |  |  | IC50 (L929 [10]): 0.0014 µM
8 | C[C@@H]1CO[C@H]2[C@@H]1CC[C@H](C)[C@]21C=C(CO)CC1 | inactive | inactive | 300 µg/mL (≈ 1270 µM) | inactive | 75 (≈ 317 µM) | Non-Toxic | inactive | 75 µg/mL (≈ 317 µM) | Non-Toxic |  | 
9 | CN(C)[C@@H]1C(=O)C(C(N)=O)=C(O)[C@@]2(O)C(=O)C3=C(O)c4c(O)cccc4[C@@](C)(O)[C@H]3[C@H](O)[C@@H]12 |  |  |  |  | 8.3 (≈ 18 µM) |  | 1 µg/mL (≈ 2.17 µM) |  |  | 1 (≈ 2.17 µM) | 
10 | C=C1C(=O)O[C@@H](C)[C@@H]1O |  |  |  |  |  |  |  |  |  | 150 (≈ 1170 µM) | Activity (Staphylococcus aureus [11]): inactive; Activity (Candida albicans [12]): inactive; inhibition at 150 µg/mL (Staphylococcus aureus [13]): 99%; inhibition at 75 µg/mL (Staphylococcus aureus [14]): 92%; inhibition at 37 µg/mL (Staphylococcus aureus [15]): 85%
11 | NYSTATIN | 16.7 µg/mL | 16.7 µg/mL |  |  |  |  |  | 9.4 µg/mL |  |  | MIC (Candida albicans [16]): 16.7 µg/mL
12 | O=C(O)c1cn(C2CC2)c2cc(N3CCNCC3)c(F)cc2c1=O [CIPROFLOXACIN] |  |  | 2.3 µg/mL (≈ 6.94 µM) |  |  |  |  |  |  |  | MIC (Escherichia coli [17]): 2.3 µg/mL (≈ 6.94 µM)
13 | CC(C)=CCC/C(C)=C/CC/C(C)=C/CC/C(C)=C/CO[C@@H](C(=O)O)[C@H](CC(=O)O)C(=O)O |  | 300 µg/mL (≈ 646 µM) | 300 µg/mL (≈ 646 µM) | inactive | 37.5 (≈ 80.7 µM) |  | 300 µg/mL (≈ 646 µM) | 75 µg/mL (≈ 161 µM) | Non-Toxic | > 256 | Activity (Staphylococcus aureus [5]): Dose-dependent effect; MIC (Wickerhamomyces anomalus; Hansenula anomala): 150 µg/mL (≈ 323 µM); inhibition at 16 µg/mL (Staphylococcus aureus [18]): 28%; IC50 (KB 3-1 [19]): 6 µM; inhibition at 128 µg/mL (Staphylococcus aureus [20]): 37%; inhibition at 256 µg/mL (Staphylococcus aureus [21]): 49%; inhibition at 64 µg/mL (Staphylococcus aureus [22]): 1.5%; inhibition at 8 µg/mL (Candida albicans [23]): 52%; MIC (Candida albicans [16]): 64 µg/mL (≈ 138 µM); inhibition at 16 µg/mL (Candida albicans [24]): 72%; inhibition at 64 µg/mL (Staphylococcus aureus [8]): 54%; inhibition at 256 µg/mL (Staphylococcus aureus [9]): 86%
